The target of test [1] is Muscarinic acetylcholine receptor M3 (Cavia porcellus) (UniProt Q8VH26). The test is described as follows: Antagonist affinity at muscarinic acetylcholine receptor (mAChR) of guinea pig longitudinal ileum (M3). In kind it is functional, tissue-based. In outline: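 Guinea pig ileum (either sex, 200-400 g) in a 15 mL organ bath of physiological salt solution, gassed 5% CO2/95% O2, pH 7.4. Arecaidine propargyl ester curves (0.01-0.5 µM) were run at 30 min intervals, with the first discarded and the second taken as control. A repeat curve followed 60 min antagonist. pK came from graphical EC50 dose ratios by the Furchgott equation.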

Test [2] has as its system Muscarinic acetylcholine receptor M2 (Cavia porcellus). Kind of test: Antagonist affinity at muscarinic acetylcholine receptor (mAChR) of guinea pig left atrium (M2). To be noted: Cardiac atrium.
A short description of test [3]: Antagonism of carbachol action on nAChR of isolated frog rectus abdominus. It counts as functional, tissue-based, Rectus abdominis muscle.
Test [4] has as its target Acetylcholine receptor (Torpedo californica) (UniProt P02710+P02712+P02718+P02714). To be noted: Tetronarce californica; Electric organ.

Muscarinic acetylcholine receptor M3 (Cavia porcellus), sequence (Q8VH26 1-587): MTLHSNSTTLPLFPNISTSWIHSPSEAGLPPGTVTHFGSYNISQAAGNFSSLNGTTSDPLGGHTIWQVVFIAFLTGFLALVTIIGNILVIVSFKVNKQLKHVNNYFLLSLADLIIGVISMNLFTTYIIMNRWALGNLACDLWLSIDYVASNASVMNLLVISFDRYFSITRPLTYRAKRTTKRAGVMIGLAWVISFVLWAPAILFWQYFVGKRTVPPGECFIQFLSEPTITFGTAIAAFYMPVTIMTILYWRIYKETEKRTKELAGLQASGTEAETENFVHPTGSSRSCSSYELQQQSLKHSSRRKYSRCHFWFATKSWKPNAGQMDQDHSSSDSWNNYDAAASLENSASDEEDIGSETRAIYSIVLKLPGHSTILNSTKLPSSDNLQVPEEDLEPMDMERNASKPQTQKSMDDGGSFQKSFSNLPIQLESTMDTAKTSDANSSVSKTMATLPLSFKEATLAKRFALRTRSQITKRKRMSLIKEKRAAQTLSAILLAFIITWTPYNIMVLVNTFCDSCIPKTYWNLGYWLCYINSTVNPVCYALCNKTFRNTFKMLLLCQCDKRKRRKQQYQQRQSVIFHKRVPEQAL

The term pKB denotes the KB on a negative log10 scale, so that one unit is a factor of ten. `COc1ccccc1CNCCCCCCOCCCCCCCCOCCCCCCNCc1ccccc1OC`: the negative-log KB (pKB) in test [1] and in test [2] was less than 5 throughout. For the same molecule, the “Log IC50” value in test [3] is on record as -5.14.
Turning to `COc1ccccc1CN(C)CCCCCCN(C)CCCCCCCCN(C)CCCCCCN(C)Cc1ccccc1OC`, the pKB was less than 5 in test [1] and 6.79 in test [2]. Further, the “Log IC50” value in test [3] was -5.88.
In the case of `[N-]=[N+]=Nc1ccc(C(=O)NCCCNCCCCCCNCCCCCCCCCCCCNCCCCCCNCCCNC(=O)c2ccc(N=[N+]=[N-])cc2O)c(O)c1`, in test [4], the pKapp was 5.72. The “Log IC50” value in test [3] was -6.17.
In the case of `c1ccc(C(CNCCCCCCNCCCCCCCCNCCCCCCNCC(c2ccccc2)c2ccccc2)c2ccccc2)cc1`, the pKB in test [1] turned out to be 5.4; in test [2], 5.98. Also, the “Log IC50” value in test [3] is -6.31.
For `COc1ccccc1CNCCCNCCCCCCNCCCCCCNCCCCCCNCCCNCc1ccccc1OC`, the pKB in test [1] was less than 5; in test [2], 6.15. The same molecule displayed a pKapp in test [4] of 6.4. Also, in test [3], the “Log IC50” value is on record as -6.42.
The like results for `CCCC(=O)N[C@H](Cc1ccc(O)cc1)C(=O)NCCCNCCCCCCNCCCCCCNCCCCCCNCc1ccccc1OC` were, in that order, 5.08, 5.87, 6.12 and -5.48.
The like results for `[N-]=[N+]=Nc1ccc(C(=O)NCCCNCCCCCCNCCCCCCCCNCCCCCCN)c(O)c1` were, in that order, 7.35, 7.01, 5.46 and -6.39.
In test [4], `CCCC(=O)N[C@H](Cc1ccc(O)cc1)C(=O)NCCCNCCCCCCNCCCCCCCCCCCCNCCCCCCN` registered a pKapp of 5.28. Further, in test [3], the “Log IC50” value is on record as -6.3.
As for `COc1ccccc1CNCCCCCCNCCCCCCCCNCCCCCCNCc1ccccc1OC` [METHOCTRAMINE], the negative logarithm of the KB (pKB) in test [1] was 6.14. For the same molecule, in test [4], the pKapp is 6.21. Moreover, in test [3], the “Log IC50” value is -5.93.
Take `[N-]=[N+]=Nc1ccc(C(=O)NCCCNCCCCCCNCCCCCCCCNCCCCCCNCCCNC(=O)c2ccc(N=[N+]=[N-])cc2O)c(O)c1`: the pKapp in test [4] amounted to 5.86. The “Log IC50” value in test [3] is recorded as -5.8.
As to `COc1ccc2cc(C(=O)NCCCNCCCCCCNCCCCCCCCNCCCCCCNCc3cc(I)ccc3OC)c(=O)oc2c1`, the pKB in test [1] amounted to 5.68. In addition, in test [4], the pKapp was 6.8. For the same molecule, in test [3], the “Log IC50” value is on record as -7.11.
For `COc1ccccc1CNCCCCCCNCCCCCCCCCCCCNCCCCCCNCc1ccccc1OC`, the pKB turned out to be 5.98 in test [1] and 7.35 in test [2]. In test [4], this molecule returned a pKapp of 5.66. Besides, in test [3], the “Log IC50” value is listed as -7.02.
In the same order, the values of `COc1ccccc1CNCCCCCCNCc1ccc(-c2ccc(-c3ccc(CNCCCCCCNCc4ccccc4OC)cc3)cc2)cc1` are less than 5, less than 5, 6.35 and -6.3.
`CCCC(=O)N[C@H](Cc1ccc(O)cc1)C(=O)NCCCNCCCCCCNCCCCCCCCCCCCNCCCCCCNCc1ccccc1OC` showed a pKapp in test [4] of 5.89. In addition, the “Log IC50” value in test [3] is reported as -6.27.
In the case of `COc1ccccc1CNCCCNCCCCCCNCCCCCCCCCCCCNCCCCCCNCCCNCc1ccccc1OC`, the negative-log KB (pKB) is less than 5 in test [1] and 6.5 in test [2]. The molecule also returned a pKapp in test [4] of 7.04. Besides, the “Log IC50” value in test [3] is reported as -6.66.
Molecule `COc1ccc2cc(C(=O)NCCCNCCCCCCNCCCCCCCCNCCCCCCNCc3ccccc3OC)c(=O)oc2c1` came in with a negative-log KB (pKB) in test [1] of 6.19. Moreover, the pKapp in test [4] is 6.41. In addition, the “Log IC50” value in test [3] is on record as -6.21.
Turning to `CCCC(=O)N[C@H](Cc1ccc(O)cc1)C(=O)NCCCNCCCCCCNCCCCCCNCCCCCCN`, the negative logarithm of the KB (pKB) in test [1] is 5.16; in test [2], less than 5. In test [4], this molecule showed a pKapp of 4.63. The “Log IC50” value in test [3] was -5.62.
In the same order, the values of `COc1ccccc1CNCc1ccc(CNCCCCCCCCCCCCNCc2ccc(CNCc3ccccc3OC)cc2)cc1` are less than 5, less than 5, 6.19 and -6.43.
Regarding `CCCC(=O)NC(Cc1ccc(O)cc1)C(=O)NCCCNCCCCNCCCN` (stereo unspecified), the negative-log KB (pKB) in test [1] is less than 5. This molecule came in with a pKapp in test [4] of 3.94. In addition, in test [3], the “Log IC50” value is reported as -4.62.
For `COc1ccccc1CNCCCCCCNCCCCCCNCCCCCCNCCCCCCNCc1ccccc1OC`, the pKB in test [1] turned out to be 5.3; in test [2] it was 6.98. Moreover, the “Log IC50” value in test [3] is -6.68.
With `COc1ccccc1CNCCCNCCCCCCNCCCCCCCCNCCCCCCNCCCNCc1ccccc1OC`, the pKB in test [1] and in test [2] was less than 6 in each case. Besides, the pKapp in test [4] was found to be 6.66. Also, the “Log IC50” value in test [3] is -6.44.
Consider `COc1ccccc1CCNCCCCCCNCCCCCCCCNCCCCCCNCCc1ccccc1OC`, for which the pKB turned out to be 5.32 in test [1] and 6.64 in test [2]. In test [3], the “Log IC50” value is listed as -5.36.

For the origin of these results see ChEMBL document CHEMBL1135934, “Structure-activity relationships of methoctramine-related polyamines as muscular nicotinic receptor noncompetitive antagonists. 2. Role of polymethylene chain lengths separating amine functions and of substituents on the terminal nitrogen atoms” (J Med Chem, 2002).
